Source: ChEMBL document CHEMBL2046422, “Structure-activity relationship of nonacidic quinazolinone inhibitors of human microsomal prostaglandin synthase 1 (mPGES 1)” (J Med Chem, 2012)

Experiments:
[1] = biological target: T1, Prostaglandin E synthase (Homo sapiens) (UniProt O14684); test: Inhibition of mPGES-1 derived from IL1beta and TNFalpha stimulated human HeLa cells microsomal fraction using PGH2 as substrate at 1 uM preincubated for 30 mins prior to substrate addition measured after 1 min by LC-MS/MS analysis relative to control
T1 sequence (whole entry): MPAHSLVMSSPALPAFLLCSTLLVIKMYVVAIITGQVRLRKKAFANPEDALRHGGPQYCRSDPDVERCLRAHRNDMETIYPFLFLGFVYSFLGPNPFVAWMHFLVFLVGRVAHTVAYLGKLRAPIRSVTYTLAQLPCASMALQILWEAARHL
Outline: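 Microsomes were pelleted by ultracentrifugation and resuspended in buffer with 2.5 mM GSH; protein was measured by Bradford. PGE₂ was read by LC-MS/MS after solid-phase extraction with deuterated standards; n ≥ 3.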

[2] = biological target: T2, Prostaglandin E synthase (Mus musculus) (UniProt Q9JM51); test: Inhibition of mPGES-1 derived from LPS stimulated mouse RAW264.7 cells microsomal fraction using PGH2 as substrate at 5 uM preincubated for 30 mins prior to substrate addition measured after 1 min by LC-MS/MS analysis relative to control
T2 sequence (whole entry): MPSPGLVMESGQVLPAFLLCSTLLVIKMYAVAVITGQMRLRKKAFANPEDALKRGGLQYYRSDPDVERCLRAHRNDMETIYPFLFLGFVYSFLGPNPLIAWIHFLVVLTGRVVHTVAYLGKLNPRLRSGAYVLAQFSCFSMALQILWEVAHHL
Outline: (§1)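 Microsomes came from RAW 264.7 cells stimulated with LPS for 16 h. They were prepared by sonication and ultracentrifugation in 0.1 M potassium phosphate, pH 7.4, with GSH and protease inhibitors, and resuspended with 2.5 mM GSH; protein was measured by Bradford. Compound was tested at the stated final concentration. PGE₂ was quantified by LC-MS/MS after solid-phase extraction with PGE₂-d₄/PGD₂-d₄ standards; SEM, n ≥ 3.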

[3] = biological target: T2, Prostaglandin E synthase (Mus musculus); test: Inhibition of mPGES-1 derived from LPS stimulated mouse NIH3T3 cells microsomal fraction using PGH2 as substrate at 5 uM preincubated for 30 mins prior to substrate addition measured after 1 min by LC-MS/MS analysis relative to control
[4] = biological target: T2, Prostaglandin E synthase (Mus musculus); test: Inhibition of mPGES-1 derived from LPS stimulated mouse RAW264.7 cells microsomal fraction using PGH2 as substrate at 1 uM preincubated for 30 mins prior to substrate addition measured after 1 min by LC-MS/MS analysis relative to control; outline: as §1
[5] = biological target: T2, Prostaglandin E synthase (Mus musculus); test: Inhibition of mPGES-1 derived from LPS stimulated mouse NIH3T3 cells microsomal fraction using PGH2 as substrate at 1 uM preincubated for 30 mins prior to substrate addition measured after 1 min by LC-MS/MS analysis relative to control
[6] = biological target: T3, Prostaglandin G/H synthase 1 (Ovis aries) (UniProt P05979); test: Inhibition of ovine COX1-mediated PGE2 synthesis using PGH2 as substrate at 1 uM by LC-MS/MS analysis relative to control
T3 sequence (whole entry): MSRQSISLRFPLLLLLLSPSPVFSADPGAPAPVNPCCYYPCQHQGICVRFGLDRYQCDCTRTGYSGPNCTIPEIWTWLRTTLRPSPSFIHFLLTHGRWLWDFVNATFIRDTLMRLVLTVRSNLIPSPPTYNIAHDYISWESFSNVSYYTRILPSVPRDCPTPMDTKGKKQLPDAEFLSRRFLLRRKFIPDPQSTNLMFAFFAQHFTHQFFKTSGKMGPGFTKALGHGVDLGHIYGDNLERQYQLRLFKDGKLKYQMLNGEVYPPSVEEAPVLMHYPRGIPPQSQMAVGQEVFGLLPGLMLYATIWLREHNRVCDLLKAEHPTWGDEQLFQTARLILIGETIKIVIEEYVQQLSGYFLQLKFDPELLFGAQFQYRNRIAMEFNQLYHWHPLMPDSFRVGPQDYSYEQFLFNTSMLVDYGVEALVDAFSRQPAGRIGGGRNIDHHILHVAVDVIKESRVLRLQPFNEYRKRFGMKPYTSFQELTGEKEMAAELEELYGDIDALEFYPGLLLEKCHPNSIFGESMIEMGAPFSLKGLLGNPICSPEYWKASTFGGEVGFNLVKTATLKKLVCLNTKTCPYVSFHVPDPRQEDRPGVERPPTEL
Outline: (§2)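 Direct enzyme test with a COX inhibitor screening kit, run per the kit protocol: COX-1 was ovine, COX-2 human recombinant. […] Prostaglandins were quantified by LC-MS/MS after solid-phase extraction. Mean of n ≥ 3.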

[7] = biological target: T4, Prostaglandin G/H synthase 2 (Homo sapiens) (UniProt P35354); test: Inhibition of human recombinant COX2-mediated PGE2 synthesis using PGH2 as substrate at 1 uM by LC-MS/MS analysis relative to control; outline: as §2
T4 sequence (whole entry): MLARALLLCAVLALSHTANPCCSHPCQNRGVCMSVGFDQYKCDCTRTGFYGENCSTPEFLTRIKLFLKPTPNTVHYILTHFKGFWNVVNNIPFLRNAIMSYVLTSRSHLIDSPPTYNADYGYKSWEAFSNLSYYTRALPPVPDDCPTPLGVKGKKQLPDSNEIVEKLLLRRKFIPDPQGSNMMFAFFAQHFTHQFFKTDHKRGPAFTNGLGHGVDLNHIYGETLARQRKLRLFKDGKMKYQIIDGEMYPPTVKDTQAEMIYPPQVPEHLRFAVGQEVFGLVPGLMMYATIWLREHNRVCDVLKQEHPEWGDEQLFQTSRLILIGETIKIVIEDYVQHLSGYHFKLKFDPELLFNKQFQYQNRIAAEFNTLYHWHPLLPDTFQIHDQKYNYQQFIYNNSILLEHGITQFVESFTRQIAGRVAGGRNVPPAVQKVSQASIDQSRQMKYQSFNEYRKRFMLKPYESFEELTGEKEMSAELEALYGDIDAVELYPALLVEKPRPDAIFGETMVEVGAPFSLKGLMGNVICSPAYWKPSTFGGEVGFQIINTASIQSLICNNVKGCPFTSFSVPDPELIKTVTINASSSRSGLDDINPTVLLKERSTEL

HeLa = test: Cytotoxicity against IL1beta and TNFalpha-stimulated human HeLa cells at 1 to 10 uM after 24 hrs by WST1 assay; assay type: cell-based
Outline: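 HeLa cells were seeded at 3 × 10³ per well and grown 24 h at 37 °C. They were then stimulated with IL-1β (1 ng/mL) + TNFα (5 ng/mL) while treated with compound at 1, 10 or 100 μM, or DMSO, for 24 h. WST-1 was added for 90–150 min and absorbance read at 450 nm against 620 nm. Viability is percent of DMSO control, SEM, n ≥ 3.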

[8] = biological target: T1, Prostaglandin E synthase (Homo sapiens); test: Inhibition of mPGES-1 in IL1beta and TNFalpha-stimulated human HeLa cells assessed as PGE2 level after 24 hrs by LC-MS/MS analysis; assay type: cell-based
Outline: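 HeLa cells (2 × 10⁴) were grown 24 h at 37 °C. The medium was then replaced with IL-1β (1 ng/mL) + TNFα (5 ng/mL), or PBS for unstimulated controls, together with compound at 1, 10 or 100 μM, or DMSO, for 24 h at 37 °C. Supernatant PGE₂ was quantified by LC-MS/MS after solid-phase extraction with deuterated standards. Inhibition is percent of DMSO control corrected for unstimulated background, SEM, n ≥ 3.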

[9] = biological target: Prostaglandin G/H synthase 1 (Homo sapiens) (UniProt P23219); test: Inhibition of COX1 in human whole blood assessed as residual TXB2 level at 10 uM after 1 hr by LC-MS/MS analysis relative to control
Chain of Prostaglandin G/H synthase 1 (Homo sapiens) (P23219 whole entry): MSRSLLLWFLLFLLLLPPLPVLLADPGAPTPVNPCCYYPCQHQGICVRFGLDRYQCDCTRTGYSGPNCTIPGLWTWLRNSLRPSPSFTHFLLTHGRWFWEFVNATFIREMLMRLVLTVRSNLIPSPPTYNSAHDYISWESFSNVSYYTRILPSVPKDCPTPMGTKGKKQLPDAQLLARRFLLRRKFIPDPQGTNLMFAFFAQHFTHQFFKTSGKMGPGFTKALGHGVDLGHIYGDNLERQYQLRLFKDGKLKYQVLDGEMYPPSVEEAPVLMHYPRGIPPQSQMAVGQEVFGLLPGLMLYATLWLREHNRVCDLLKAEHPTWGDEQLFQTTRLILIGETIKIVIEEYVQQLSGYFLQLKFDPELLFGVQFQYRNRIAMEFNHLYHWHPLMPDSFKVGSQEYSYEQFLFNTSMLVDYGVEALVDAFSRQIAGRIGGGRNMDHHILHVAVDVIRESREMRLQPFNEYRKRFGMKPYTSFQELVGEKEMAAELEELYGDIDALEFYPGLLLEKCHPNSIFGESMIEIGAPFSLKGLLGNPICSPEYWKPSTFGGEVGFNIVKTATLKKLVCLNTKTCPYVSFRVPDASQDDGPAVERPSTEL
Outline: (§3)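 Human venous blood was drawn without additives, and compound was added. Samples clotted at 37 °C for 1 h; negative controls were chilled on ice at once. After 5 min on ice, plasma was separated at 4 °C. It was mixed with H₃PO₄, EDTA, BHT and deuterated internal standards, then put through solid-phase extraction. TXB₂ and PGD₂ were measured by LC-MS/MS, relative to vehicle-treated blood.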

[10] = biological target: Prostaglandin G/H synthase 1 (Homo sapiens) (UniProt P23219); test: Inhibition of COX1 in human whole blood assessed as residual PGD2 level at 10 uM after 1 hr by LC-MS/MS analysis relative to control; outline: as §3
[11] = biological target: T4, Prostaglandin G/H synthase 2 (Homo sapiens); test: Inhibition of COX2 in LPS-stimulated human whole blood assessed as residual PGE2 level at 100 uM preincubated for 15 mins prior to LPS-stimulation measured after 24 hrs by LC-MS/MS analysis relative to control
Outline: (§4)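 Human whole blood received compound in DMSO plus acetylsalicylic acid (10 μg/mL) to block COX-1, 15 min at 37 °C. LPS (10 μg/mL final) in autologous plasma was added to induce COX-2/mPGES-1, and blood was incubated 24 h at 37 °C. Samples were chilled on ice 5 min, and plasma prostaglandins were extracted by solid-phase extraction and quantified by LC-MS/MS. Values are relative to vehicle.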

[12] = biological target: T5, 5-lipoxygenase/FLAP (Homo sapiens) (UniProt P09917+P20292); test: Inhibition of 5-lipoxygenase/FLAP in calcium ionophore-stimulated human whole blood assessed as residual LTB4 level at 10 uM preincubated for 15 mins prior to calcium ionophore-stimulation measured after 15 mins by LC-MS/MS analysis; assay type: protein-complex assay
Outline: (§5)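 Heparinized human whole blood (500 μL) was preincubated with compound for 15 min at 37 °C. It was then stimulated with 20 μM calcium ionophore A23187 in autologous plasma for 15 min at 37 °C and chilled on ice for 5 min. Plasma was collected by centrifugation at 4 °C. Eicosanoids were recovered by liquid–liquid extraction with deuterated internal standards and quantified by LC-MS/MS (MRM). Levels are relative to vehicle-treated blood.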

[13] = biological target: T4, Prostaglandin G/H synthase 2 (Homo sapiens); test: Inhibition of COX2 in LPS-stimulated human whole blood assessed as residual PGF2alpha level at 100 uM preincubated for 15 mins prior to LPS-stimulation measured after 24 hrs by LC-MS/MS analysis relative to control; outline: as §4
[14] = biological target: T5, 5-lipoxygenase/FLAP (Homo sapiens); test: Inhibition of 5-lipoxygenase/FLAP in calcium ionophore-stimulated human whole blood assessed as residual 12(s)HETE level at 10 uM preincubated for 15 mins prior to calcium ionophore-stimulation measured after 15 mins by LC-MS/MS analysis; assay type: protein-complex assay; outline: as §5
[15] = biological target: T5, 5-lipoxygenase/FLAP (Homo sapiens); test: Inhibition of 5-lipoxygenase/FLAP in calcium ionophore-stimulated human whole blood assessed as 5(s)HETE level at 10 uM preincubated for 15 mins prior to calcium ionophore-stimulation measured after 15 mins by LC-MS/MS analysis; assay type: protein-complex assay; parameters: scale not given: the % may be the effect or the level left; outline: as §5
[16] = biological target: T5, 5-lipoxygenase/FLAP (Homo sapiens); test: Inhibition of 5-lipoxygenase/FLAP in calcium ionophore-stimulated human whole blood assessed as residual 15(s)HETE level at 10 uM preincubated for 15 mins prior to calcium ionophore-stimulation measured after 15 mins by LC-MS/MS analysis; assay type: protein-complex assay; outline: as §5
[17] = biological target: T5, 5-lipoxygenase/FLAP (Homo sapiens); test: Inhibition of 5-lipoxygenase/FLAP in calcium ionophore-stimulated human whole blood assessed as residual (+/-)11HETE level at 10 uM preincubated for 15 mins prior to calcium ionophore-stimulation measured after 15 mins by LC-MS/MS analysis; assay type: protein-complex assay; outline: as §5

## CCCc1nc2ccc(NC(=O)Nc3ccccc3Cl)cc2c(=O)n1Cc1ccccc1Cl
[1]
  inhibition: 14.1%

## CCCc1nc2ccc(NC(=O)C(C)(C)C)cc2c(=O)n1Cc1ccc(-c2cccc(Cl)c2)cc1
[1]
  inhibition: 18.8%

## CCCc1nc2ccc(NC(=O)CCc3ccccc3)cc2c(=O)n1Cc1ccc(-c2cccc(Cl)c2)cc1
[1]
  inhibition: 32.7%

## O=C(Cn1cnc2ccccc2c1=O)Nc1ccccc1Cl
[1]
  inhibition: < 0%

## CCCc1nc2ccc(NC(=O)c3ccccc3Cl)cc2c(=O)n1Cc1ccc(-c2ccccc2OC)cc1
[1]
  inhibition: 61.3%

## CCCCCCC(Sc1nc(Cl)cc(Nc2cccc(C)c2C)n1)C(=O)O (stereo not given)
[2]
  inhibition: 66.2%
[3]
  inhibition: 62.9%

## CCCc1nc2ccc(NC(=O)c3c(Cl)cccc3Cl)cc2c(=O)n1Cc1cccc(Cl)c1
[1]
  inhibition: 61.3%

## O=C1NC(c2ccccc2Cl)Oc2ccccc21 (stereo not given)
[1]
  inhibition: < 0%

## CCCc1nc2ccc(NC(=O)c3ccccc3F)cc2c(=O)n1Cc1ccc(-c2cccc(Cl)c2)cc1
[1]
  inhibition: 30%

## Cc1nc2ccc(NC(=O)c3ccccc3Cl)cc2c(=O)n1Cc1ccc(-c2cccc(Cl)c2)cc1
[1]
  inhibition: 41.9%

## Cc1ccccc1C(=O)Nc1cc2c(=O)n(Cc3ccccc3)c(C)nc2cc1N1CCCC1
[1]
  inhibition: 37.1%

## CCCc1nc2ccc(NC(=O)C3CC3)cc2c(=O)n1Cc1ccc(-c2cccc(OC)c2)cc1
[1]
  inhibition: 15.9%

## O=C(Nc1ccc2nc(C3CC3)n(Cc3ccccc3)c(=O)c2c1)c1cccnc1
[1]
  inhibition: < 0%

## O=C(Nc1ccc2nc(Cc3ccccc3)n(Cc3cccc(Cl)c3)c(=O)c2c1)c1ccccc1Cl
[1]
  inhibition: 67.2%
[4]
  inhibition: 3.8%
[5]
  inhibition: 17.8%
[6]
  inhibition: < 0%
[7]
  inhibition: < 0%
HeLa
  Activity: Non-toxic
[8]
  inhibition: Dose-dependent effect

## CCCc1nc2ccc(NC(=O)c3ccccc3Cl)cc2c(=O)n1Cc1ccccc1Cl
[4]
  inhibition: 15.2%
[5]
  inhibition: 6.6%
[6]
  inhibition: 16.1%
[7]
  inhibition: < 0%
HeLa
  Activity: Non-toxic
[9]
  Activity: 86.1%
[10]
  Activity: 89%
[11]
  Activity: 34.2%
[12]
  Activity: 91.3%
[13]
  Activity: 73.4%
[14]
  Activity: 82.7%
[15]
  Activity: 88.1%
[16]
  Activity: 78.3%
[17]
  Activity: 75.4%

## Cc1ccc(-c2cc(C(F)(F)F)nn2-c2ccc(S(N)(=O)=O)cc2)cc1
[8]
  inhibition: Dose-dependent effect

## CCCc1nc2ccc(NC(=O)c3cccs3)cc2c(=O)n1Cc1ccc(-c2cccc(Cl)c2)cc1
[1]
  inhibition: 15.6%

## CCCc1nc2ccc(NC(=O)c3ccccc3)cc2c(=O)n1Cc1ccc(-c2cccc(Cl)c2)cc1
[1]
  inhibition: 15.3%

## CCCc1nc2ccc(NC(=O)c3ccc(Cl)cc3)cc2c(=O)n1Cc1ccc(-c2cccc(Cl)c2)cc1
[1]
  inhibition: 14.7%

## CCCc1nc2ccc(NC(C)=O)cc2c(=O)n1Cc1ccc(-c2cccc(Cl)c2)cc1
[1]
  inhibition: 14.8%
